High-throughput results from PubChem.
Most compounds without a hit are left out; they make up all but 2.3% or so of the library.
TRPC6 activator: activators of mouse TRPC6 channel | Q61143 | HEK293-TRPC6 membrane potential dye fluorescence; stronger effect = higher value | B-score at 10 µM | 310,000 compounds, 0.13% hits;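 active means B-score of the integrated fluorescence ratio above library mean plus 3 SD, and starting fluorescence ratio within library mean plus 5 SD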;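 further: higher score means more depolarization so channel activation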
TRPC4 potent: allosteric potentiators of mouse TRPC4 channel. 310,000 compounds, 0.42% hits. B-score at 10 µM. AID 2227. Q9QUQ5. HEK293 TRPC4beta/mu-opioid, DAMGO EC20, Fluo-4 Ca2+ flux; stronger effect = higher value;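 active means B-score of calcium response area above 5 SD of library B-scores, with initial fluorescence ratio within 5 SD of library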
DNA FID counter: fluorescent intercalator displacement, NS3 helicase counter-screen; DNA fluorescent intercalator displacement, fluorescence; inhibition, % at 7.9 µM; 290,000 compounds, 0.17% hits; in the data active means inhibition above about 37%;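 further: higher means more ethidium bromide displaced from hairpin DNA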
TRPC4 inh: inhibitors of mouse TRPC4 channel | Q9QUQ5 | HEK293 TRPC4beta/mu-opioid, DAMGO-evoked Fluo4 calcium flux; stronger effect = lower value | B-score at 10 µM | 300,000 compounds, 0.39% hits;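 active means B-score over 3 SD under the library average, no early fluorescence shift, positive overall ratio signal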
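Assay system: HEK293 cells with stable TRPC4beta plus mu-opioid receptor expression. Dosing: single dose. Measured by: Fluo4 Ca2+ flux fluorescence. Also added: DAMGO in two steps, submaximal then maximal. Read-out: B score from integrated Fluo4 fluorescence ratio.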
TRPC6 inh: mouse TRPC6 channel inhibition | Q61143 | HEK293-TRPC6, membrane potential dye, ACh-evoked depolarization; stronger effect = lower value | B-score at 10 µM | 310,000 compounds, 1.1% hits;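 active means B-score under library mean minus 3 SD, initial fluorescence not abnormally high, positive integrated signal ratio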;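 further: B-score derived from integrated fluorescence ratio over the kinetic read; more negative B-score means stronger inhibition of depolarization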
TRPC4 agonist: activators of mouse TRPC4 channel; HEK293 TRPC4beta/mu-opioid, Fluo4 calcium fluorescence; stronger effect = higher value; 310,000 compounds, 0.49% hits; B-score at 10 µM;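 active means B-score above 5 SD of library B-scores, and initial fluorescence ratio not above library mean plus 5 SD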;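 further: positive B-score marks a calcium rise read as TRPC4 activation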
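Technique: kinetic Fluo4 calcium fluorescence; Test system: TRPC4beta and mu-opioid receptor HEK293 stable cells; Measure: B-scored integrated calcium fluorescence ratio; Benchmarks: low control buffer alone, high control maximal DAMGO; Schedule: 45 min room-temperature Fluo4 loading, 110 s read.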
TRPC4 spec 2: second check of whether TRPC6 inhibitors also affect mouse TRPC4; HEK293 TRPC4/MOR, membrane potential dye fluorescence; channel activated by saturating DAMGO dose; 920 compounds, 42% hits; shares compounds with TRPC6 inh; inhibition, % at 10 µM; AID 2776;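 active means compounds whose fluorescence signal differed from control wells by over 3 SD, either direction, in both duplicate plates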
TRPC4 spec: selectivity of TRPC6 inhibitors: effect on mouse TRPC4; shares compounds with TRPC6 inh; HEK293 TRPC4/mu-opioid, membrane potential fluorescence; activity change, negative = inhibition, % at 10 µM; 920 compounds, 61% hits;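 active means rise or fall in signal beyond 3 SD of buffer-only wells in both replicate plates, either sign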;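 further: integrated kinetic ratio of fluorescence range over baseline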
HEK293 MPD ctr 2-1: second counter-screen for TRPC6 inhibitors: parental HEK293 cells. 920 compounds, 31% hits. parental HEK293 membrane potential dye fluorescence; maximal acetylcholine challenge after compound addition. AID 2779. signal change vs control, % at 10 µM. shares compounds with TRPC6 inh;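 active means membrane potential signal moving either way by over 3 SD of the maximum-effect control, in both duplicate plates, meaning non-specific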
HEK293 MPD ctr-1: counter-screen for TRPC6 inhibitors: effect in parental HEK293 cells; AID 2780; parental HEK293 membrane potential dye fluorescence; 920 compounds, 60% hits; shares compounds with TRPC6 inh; membrane potential signal change, % at 10 µM;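 active means membrane potential signal shifting up or down by more than 3 SD of buffer-only wells, on both duplicate plates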
HEK293 MPD ctr-2: counter-screen for TRPC6 modulators: effect in parental HEK293 cells | 2,400 compounds, 51% hits | shares compounds with TRPC6 inh | membrane potential dye fluorescence | AID 488924 | membrane potential signal change, % at 10 µM;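 active means membrane potential signal moves up or down beyond 5 SD from buffer-only wells, on both duplicate plates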
HEK293 MPD ctr 2-2: second check of TRPC6 modulator effects in parental HEK293 cells; inhibition, % at 10 µM; 2,400 compounds, 14% hits; shares compounds with TRPC6 inh; membrane potential dye fluorescence; after compound, maximal acetylcholine stimulation;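 active means membrane potential signal drops by more than 5 SD from the mean control signal, in both duplicate plates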
TRPC4 ctr mod: tests whether TRPC6 modulators also affect mouse TRPC4. HEK293 TRPC4/mu-opioid, membrane potential fluorescence. percent change from control (negative = decrease, positive = increase), % at 10 µM. AID 488927. 2,400 compounds, 69% hits. shares compounds with TRPC6 inh;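 active means membrane potential signal moved up or down beyond 5 SD of buffer control wells, in both duplicate plates, actives on both sides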
TRPC4/MOR inh 2: mouse TRPC4 off-target activity of TRPC6 modulators, second screen. HEK293 TRPC4/mu-opioid, membrane potential dye fluorescence; stimulated with maximal-effect DAMGO. shares compounds with TRPC6 inh. inhibition, % at 10 µM. 2,400 compounds, 55% hits. AID 488928;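 active means drop in membrane potential signal beyond 5 SD of the control wells in both duplicate plates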;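 further: TRPC4 counter screen for TRPC6 hits run under conditions tuned for TRPC6 not TRPC4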
TRPC6 block conf: mouse TRPC6 inhibitor confirmation; AID 488960; 3,300 compounds, 43% hits; shares compounds with TRPC6 inh; HEK293-TRPC6, membrane potential dye, ACh-evoked depolarization; inhibition, % at 10 µM;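 active means fluorescence ratio falls more than 5 SD below the full-stimulation control mean, in both duplicate runs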;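 further: integrated fluorescence ratio of peak minus minimum over baseline after agonist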
TRPC6 act conf: confirmation of mouse TRPC6 activators. activation, % at 10 µM. shares compounds with TRPC6 inh. 2,800 compounds, 11% hits. HEK293-TRPC6 membrane potential dye fluorescence, FDSS;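 active means ratio signal rise beyond 5 SD above unstimulated control wells' mean, seen in both duplicate runs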
Of the large screens only hits and unclear results are named; the others gave an inactive call (follow-up assays come after a bar, where shown).

CCN(CC)CCN1C(=O)Cn2c(C)c(C)c3cccc1c32	TRPC6 inh -8.37 | TRPC4 spec 2 49.5% | TRPC4 spec -16.8% | HEK293 MPD ctr 2-1 inactive | HEK293 MPD ctr-1 -253.5% | HEK293 MPD ctr-2 inactive | HEK293 MPD ctr 2-2 inactive | TRPC4 ctr mod -17.5% | TRPC4/MOR inh 2 61.0% | TRPC6 block conf 52.9% | TRPC6 act conf inactive
N=c1c(C(=O)NC2CCCC2)cc2c(=O)n3ccccc3nc2n1C1CCCC1	TRPC6 inh -11 | HEK293 MPD ctr-2 -144% | HEK293 MPD ctr 2-2 62% | TRPC4 ctr mod -31% | TRPC4/MOR inh 2 58% | TRPC6 block conf 56% | TRPC6 act conf inactive
COc1ccccc1/C=N/Nc1cc(C)nc2ccc(C)cc12	none
CCCn1c(=N)c(C(=O)NC2CCCC2)cc2c(=O)n3cccc(C)c3nc21	TRPC6 inh -6.8 | TRPC4 spec 2 62% | TRPC4 spec -14% | HEK293 MPD ctr 2-1 -32% | HEK293 MPD ctr-1 -170% | TRPC6 block conf 78% | TRPC6 act conf inactive
Cc1cccc(N(C(=O)c2csnn2)C(C(=O)NC2CCCCC2)c2ccncc2)c1 (configuration not stated)	none
COc1cc(S(=O)(=O)N2CCN(c3ccccn3)CC2)ccc1Br	none
CCOc1ccc(S(=O)(=O)N2CCCCC2)cc1NC(=O)C1CSC2(C)CCC(=O)N12 (configuration not stated)	TRPC6 activator 12, TRPC6 inh -8.3 (no result: DNA FID counter) | HEK293 MPD ctr-2 152% | HEK293 MPD ctr 2-2 inactive | TRPC4 ctr mod 33% | TRPC4/MOR inh 2 inactive | TRPC6 block conf 68% | TRPC6 act conf 106%
CCSc1nc(-c2ccccc2)nc2c1CCCC2	none
C=CCOc1c(Br)cc(/C=C2/C(=O)ON=C2C)cc1OC	none
Cn1c(SCC(=O)Nc2sc3c(c2C#N)CCC3)nnc1C1COc2ccccc2O1 (configuration not stated)	TRPC6 inh -10.5 | TRPC4 spec 2 inactive | TRPC4 spec inactive | HEK293 MPD ctr 2-1 inactive | HEK293 MPD ctr-1 inactive | TRPC6 block conf 62.6%
COc1ccc(CCNC(=O)CSc2nnc3ccc(-c4ccccn4)nn23)cc1	none (no result: DNA FID counter)
c1ccc(N2CCN(c3ccccc3)C2c2cccnc2)cc1	TRPC6 inh -5.6 | HEK293 MPD ctr-2 inactive | HEK293 MPD ctr 2-2 inactive | TRPC4 ctr mod 17.5% | TRPC4/MOR inh 2 31.0% | TRPC6 block conf inactive
C[C@H]1CN=C(Nc2ccccc2)N1CCC1CCCC1	none
CCOCCCNC(=O)C1CCCN(S(=O)(=O)c2ccc(-n3cnnn3)cc2)C1 (configuration not stated)	none
CC(C)(C)c1nnc(NS(=O)(=O)c2ccc([N+](=O)[O-])cc2)s1	none
Oc1cccc2ccc(Nc3ccccn3)nc12	TRPC6 inh -9.1 | TRPC4 spec 2 inactive | TRPC4 spec -15% | HEK293 MPD ctr 2-1 inactive | HEK293 MPD ctr-1 -180% | TRPC6 block conf inactive | TRPC6 act conf inactive
Cc1nn(Cc2ccccc2Cl)c(C)c1C(=O)NCC(c1cccs1)N1CCOCC1 (configuration not stated)	none (no result: DNA FID counter)
O=C(c1ccco1)N1CCN(C(=O)c2ccccc2Oc2ccccc2)CC1	TRPC6 inh -8.1 | TRPC4 spec 2 inactive | TRPC4 spec 13% | HEK293 MPD ctr 2-1 inactive | HEK293 MPD ctr-1 6.7% | TRPC6 block conf 62%
CN(C)c1ccc2c(c1)OC(N)=C(C#N)C2c1cccc(F)c1 (configuration not stated)	TRPC6 activator 12, TRPC4 agonist 56 | HEK293 MPD ctr-2 413% | HEK293 MPD ctr 2-2 inactive | TRPC4 ctr mod 30% | TRPC4/MOR inh 2 45% | TRPC6 block conf inactive | TRPC6 act conf 44%
COc1ccc(-c2cn(-c3ccc(SC(F)F)cc3)c3[n+]2CCC3)cc1OC	TRPC6 inh -6.3 | HEK293 MPD ctr-2 -137% | HEK293 MPD ctr 2-2 128% | TRPC4 ctr mod -20% | TRPC4/MOR inh 2 38% | TRPC6 block conf 64% | TRPC6 act conf inactive
CCOC(=O)C1CCN(C(c2cc3ccc(C)c(C)c3[nH]c2=O)c2nnnn2C2CCCCC2)CC1 (configuration not stated)	TRPC6 inh -8.83 | TRPC4 spec 2 inactive | TRPC4 spec inactive | HEK293 MPD ctr 2-1 inactive | HEK293 MPD ctr-1 inactive | TRPC6 block conf inactive
CCN1CCN(c2ccc([N+](=O)[O-])c(Sc3nc4ccccc4[nH]3)c2)CC1	TRPC6 inh -5.37 | HEK293 MPD ctr-2 inactive | HEK293 MPD ctr 2-2 inactive | TRPC4 ctr mod -12.0% | TRPC4/MOR inh 2 61.0% | TRPC6 block conf 45.5% | TRPC6 act conf inactive
COc1ccccc1N1N=C(c2ccc([N+](=O)[O-])cc2)CC1c1ccccc1 (configuration not stated)	TRPC6 activator 13 | HEK293 MPD ctr-2 inactive | HEK293 MPD ctr 2-2 inactive | TRPC4 ctr mod 23% | TRPC4/MOR inh 2 inactive | TRPC6 block conf inactive | TRPC6 act conf 44%
CCOC(=O)CC(NC(=O)c1cc2cccc(OC)c2oc1=O)c1cccc([N+](=O)[O-])c1 (configuration not stated)	none
